Test results taken from PubChem BioAssay AID871 (The Scripps Research Institute Molecular Screening Center, 2007).
Screen size: about 190,000 compounds; about 1,800 (0.95%) were called active.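 The calls were made as follows: active = activation above the screen-wide mean of compound activation plus 3 SD (cut at about 130% in these data); inactive = the rest.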 This excerpt belongs to a sample that is enriched for actives.

assay: enhancers of STAT3 transcriptional signaling – U3A cells, luciferase, luminescence, MLSCN library, primary screen (AID 871); conditions: IL-6 STAT3-luciferase reporter, at 5.6 µM, hits give high values, 100% = signal with IL-6 EC80 alone;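 also: 0% = background luminescence of wells with medium and substrate only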
Outline: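 Material: STAT3-luciferase reporter U3A cells; Probe or stimulus: IL-6 (33 ng/mL); Incubation: compound pre-incubation 1 h before IL-6, then 6 h stimulation at 37 °C; Technique: luminescence from STAT3-driven luciferase reporter; Evaluation: % activation versus median of IL-6-stimulated wells; Controls: IL-6-only high control.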

Activation (% of control), active:
COc1ccc(C2C(C(C)=O)=C(O)C(=O)N2c2nccs2)cc1 (stereo not drawn) 134%
CCOC(=O)c1c(-c2cccc(C)c2)csc1NC(=O)c1c(-c2ccccc2)noc1C 137%
CN1C(=O)/C(=C\c2cc(Br)cs2)c2ccccc21 178%
O=C(NCc1ccco1)c1cccn2c(=O)c3c4c(sc3nc12)CCCC4 154%
COc1ccc(C2c3[nH]c4ccccc4c3CCN2CCCn2cccn2)cc1C (stereo not drawn) 148%
O=[N+]([O-])c1ccc(N2CCN(S(=O)(=O)c3ccc4ccccc4c3)CC2)cc1NCc1ccco1 154%
Cc1cccc(N(CC(=O)N=Nc2c(O)[nH]c3ccccc23)S(C)(=O)=O)c1C 140%
c1ccc(-c2cn3c(n2)CCc2ccc4cccnc4c2-3)cc1 157%
O=C(Cc1c[nH]c2ccccc12)OCCOC(=O)Cc1c[nH]c2ccccc12 136%
CCOC(=O)N1CCN(CC(=O)Nc2cc(C)nn2-c2nc3ccccc3s2)CC1 162%
CC(=O)n1c(C=Nc2ccccc2)c(O)c2ccccc21 134%
N#Cc1ccccc1NC(=O)COc1c(Br)cc(Br)c2cccnc12 151%
C=CCCC(=O)Nc1nc(C)c(-c2csc(Nc3ccc(Cl)cc3)n2)s1 159%
CC(C)CNC(=O)COC(=O)/C=C/c1ccccc1[N+](=O)[O-] 145%
Cc1cc(O)c(NC(=O)c2ccc(C)c([N+](=O)[O-])c2)cc1C 134%
COc1ccccc1-c1nnc(SCC(=O)N2CC(C)CC(C)C2)o1 (stereo not drawn) 138%
CC(=O)Nc1ccc(Nc2c3ccccc3nc3ccccc23)cc1 218%
Cc1ccc(C(=O)N/C(=C/c2ccco2)C(=O)NCCc2c[nH]c3ccccc23)cc1C 134%
Cc1ccc(N=Nc2c(C)[nH]n(-c3ccccc3)c2=O)cc1 147%

Activation (% of control), inactive:
Cc1ccc(Cl)cc1NC(=S)N(CCN(C)C)Cc1cccs1 96.1%
COc1cccc(NC(=O)C(Sc2nnnn2C)c2ccccc2)c1 (stereo not drawn) 88.9%
CCCCn1c(=O)c(C(C)=O)c(O)c2ccccc21 106%
CCN1CCN(c2ccc(NC(=O)c3cnccn3)cc2)CC1 100%
CCCC(=O)N1CCc2[nH]c3ccccc3c2C1 99.4%
COc1ccc(CC(=O)Nc2ccccc2NC(=O)c2ccco2)cc1OC 100%
CCOc1cc(N2CCOCC2)c(OCC)cc1NC(=O)c1cc(C)nc2ccccc12 93.6%
Cc1nc(NC(=O)c2cccc(Cl)c2)sc1-c1csc(Nc2cccc(Cl)c2)n1 117%
CC(C)OCCCNC(=S)N1CCC(C(=O)c2ccc3c(c2)OCCO3)CC1 102%
NC(=O)c1ccc(NC(=O)COC(=O)C(Cc2ccccc2)NC(=O)c2ccccc2)cc1 (stereo not drawn) 92.8%
Cc1cc(OC(=O)c2ccccc2)c([N+](=O)[O-])c(=O)[nH]1 106%
O=C(NCC1CCN(Cc2ccccc2Cl)CC1)Nc1cccc(Cl)c1 102%
O=C1NC2(CCCCCC2)C(=O)N1CCS(=O)(=O)Oc1ccccc1 104%
Cc1ccc(-n2cnc3ncnc(-c4ccccc4)c32)cc1 94.7%
Fc1ccc(CSc2nnc(-c3cc4c(s3)-c3ccccc3CC4)o2)cc1 117%
Cc1c(C(=O)Nc2cccc(Cl)c2)cn2c(nc3ccccc32)c1C#N 94.7%
N#Cc1c(C(F)(F)F)cc(-c2ccccc2)nc1SCC(=O)N1CCOCC1 107%
O=C(CSc1ccccn1)Nc1nc2c(ccc3ccccc32)s1 103%
CCOc1ccc(NC(=S)N2CCC(N(C)CC3CCCO3)CC2)cc1 (stereo not drawn) 102%
CCCS(=O)(=O)N1CCC(CCOc2ccccc2)(C(=O)OCC)CC1 95.8%
O=C(CCc1nnc(CCCCc2ccccc2)o1)NC(c1cccnc1)C(F)(F)F (stereo not drawn) 104%
COc1ccc(C(=O)Nc2ccccc2C(=O)N/N=C/c2ccccc2OC)cc1 105%
O=C(NC1CCCCC1)N1CCc2[nH]c3ccccc3c2C1 96%
CC(C)NC(=O)C(=O)NCCCOC(C)C 101%
CCC(C)NC(=O)CN(C1CCCCC1)S(C)(=O)=O (stereo not drawn) 105%
O=C(c1ccncc1)N1CCN(c2ccc3ccccc3n2)CC1 90%
Cc1cccc(N=Nc2c(C)[nH]n(-c3ccccc3)c2=O)c1 122%
O=C(Nc1ccncc1)c1cc(-c2ccccn2)nc2ccc(Br)cc12 111%
COc1cc(-c2nnn(CC(=O)NCc3ccccc3)n2)cc(OC)c1OC 99.5%
CCOc1ccc(N=Cc2c(O)n(-c3cccc(C)n3)c(=O)c3ccccc23)cc1 78.3%
CN(Cc1cccs1)C(=O)Cc1c[nH]c2ccccc12 86%
COc1ccccc1CC(=O)Nc1ccc([N+](=O)[O-])cc1OC 99.8%
Cc1ccn(-c2cccc(-n3ccc(C)n3)n2)n1 93.6%
CSc1ccccc1C(=O)NCc1ccccc1 108%
COc1cc2c(cc1OC)CN(C(=O)c1cc(=O)c3ccccc3o1)CC2 92.7%
O=C(COC(=O)c1ccccc1)Nc1cccc(S(=O)(=O)N2CCOCC2)c1 101%
CC(=O)Nc1ccc(Nc2nc3c(S(=O)(=O)c4ccc(C)c(C)c4)nnn3c3ccccc23)cc1 95.2%
Cc1cccc(OP(=O)(Nc2c(C)n(C)n(-c3ccccc3)c2=O)Oc2cccc(C)c2)c1 98.3%
CCc1ccc2ncc(C(=O)c3ccccc3)c(N3CCOCC3)c2c1 110%
CCOC(=O)c1c(/N=C/c2cc(C)ccc2O)sc2c1CCC2 99.7%
COc1ccc2nc(/N=C(\N)NC(=O)Nc3ccccc3)nc(C)c2c1 100%
CC(=O)C1=C(C)NC2=C(C(=O)CC(C)(C)C2)C1C (stereo not drawn) 97%
CCOC(=O)C1CCN(C(=O)c2oc3ccc(S(=O)(=O)N4CCCCCC4)cc3c2C)CC1 89.9%
COc1cccc(NC(=O)c2ccc3c(SCC(=O)O)c4c(nc3c2)CCCC4)c1 106%
CC(C)(C)C(=O)N(Cc1ccccc1)c1ccccn1 106%
Cc1c(Cl)c([N+](=O)[O-])nn1CCCC(=O)NC(C)c1ccccc1 (stereo not drawn) 101%
C=C(C)Cn1c(SCC(=O)NCc2ccco2)nc2sc3c(c2c1=O)CCC3 104%
COc1ccc(COC(=O)N/N=C(\C)CC(=O)Nc2ccc(Cl)cc2)cc1 101%
CC(=O)OCc1cc2cc(C)ccc2[nH]c1=O 103%
Oc1oc(-c2ccccc2Br)nc1/C=N/c1ccccn1 107%
COc1ccc(CCNC(=O)COC(=O)Cc2cc(OC)c(OC)c(OC)c2)cc1 111%
CCCC1OC23CCCCC2C(C#N)(C#N)C1(C#N)C(=N)O3 (stereo not drawn) 104%
Cc1ccccc1NC(=O)CNc1ccccc1N1CCCCC1 101%
COc1cccc(-n2cc3c(c2-c2ccccc2)c(=O)n(C)c(=O)n3C)c1 110%
Cc1nccn1CCCNC(=O)CC1C(=O)NCCN1Cc1ccc(Cl)c(F)c1 (stereo not drawn) 100%
COc1ccccc1-c1nnc(SCC(=O)Nc2ccccc2)o1 91.3%
CSc1ncccc1C(=O)Nc1nc2ccc(F)cc2s1 90.7%
CCN1CCC(=NNC(=O)c2ccc(C)c([N+](=O)[O-])c2)CC1 107%
CCOc1ccc(NS(=O)(=O)c2cc(C)c(C)cc2C)cc1 102%
COc1ccc(CC(=O)N[C@@H](CCSC)c2nc3ccccc3[nH]2)cc1 96.5%
CC(NC(=O)COC(=O)C1CCN(S(=O)(=O)c2ccccc2C(F)(F)F)CC1)c1ccccc1 (stereo not drawn) 106%
CCCCCCCCc1c(O)nc(-n2[nH]c(C)c(CCO)c2=O)[nH]c1=O 102%
COc1ccc(CCn2c(=N)c(C(=O)NCc3ccco3)cc3c(=O)n4cccc(C)c4nc32)cc1 94.5%
Fc1cc(F)c2nc(Nc3nc4c(F)cccc4s3)sc2c1 129%
Cc1cccc(N2CCN(c3ccc(NC(=O)/C=C\C(=O)O)cc3)CC2)c1 100%
Cc1cc(/C=N/NC(=O)c2cccnc2)c(C)n1CC(C)C 118%
COc1ccc(NC(=O)C(Br)C(C)C)cc1 (stereo not drawn) 101%
O=C(Cn1nnc2ccccc2c1=O)NCc1ccc(Cl)cc1 101%
Cc1sc2nc(CC(N)=O)[nH]c(=O)c2c1-c1ccccc1 96.5%
CCOc1cc(NC(=S)NCCCN(C)C)c(OCC)cc1NC(=O)C1CC1 99.1%
C=CCn1c(-c2sc(-c3ccccc3)nc2C)n[nH]c1=S 94.6%
COc1cccc(C(=O)Oc2cc(C)[nH]c(=O)c2[N+](=O)[O-])c1 101%
Cc1ccc(S(=O)(=O)C(C#N)c2nc3ccccc3nc2N2CCCC2)cc1C (stereo not drawn) 92.7%
O=C(CCc1ccc(S(=O)(=O)N2CCOCC2)cc1)Nc1ccc2ccccc2c1 104%
O=C(C1=C(O)C(=O)N(Cc2ccccc2)C1c1ccco1)c1ccco1 (stereo not drawn) 101%
Cc1cccc2c(=O)n3c(nc12)CCCCC3 102%
CCOC(=O)CC(=O)CSc1nc(-c2ccccc2)cc(-c2ccc(Cl)cc2)c1C#N 98.1%
CC(=O)NC1(c2ccc(F)cc2)CCN(C(=O)c2c(F)cccc2F)CC1 104%
O=C(COc1ccccc1)Nc1ccc(N2CCN(C(=O)c3cccs3)CC2)cc1 93.1%
